Published values from different studies.
Each line is one published result; the experiments were not run side by side.
Effect on: cell growth or viability

| Structure (SMILES) | cell line | technique | concentration | time | endpoint | value |
| --- | --- | --- | --- | --- | --- | --- |
| C[C@H](Nc1ccc2c(c1)OCCn1cc(N3C(=O)OC[C@H]3C(F)F)nc1-2)C(N)=O | KPL4 | ATP luminescence |  | 5 days | EC50 | 0.0737 µM |
| COc1ccc(NC(=O)Nc2nc3cc(-c4ccc5ncn(Cc6ccccc6)c(=O)c5c4)ccc3s2)cc1 | NCI-H1975 | MTT |  | 72 h | IC50 | > 20 µM |
| CCCCC(=O)Nc1ccc(-c2ccc3ncn(CCF)c(=O)c3c2)cn1 | NCI-H1975 | CCK-8 |  | 72 h | IC50 | 0.19 µM |
| NCCCC(=O)Nc1ccccc1/N=c1\cc(-c2ccc3c(c2)OCO3)oc2ccccc12 | NCI-H1975 | CCK-8 | 1 µM |  | inhibition | 1.32% |
| CCCCCCCCCCCCCCCCCCOc1ccc(CC(=O)OCC[N+](CC)(CC)CC)cc1 | NCI-H322M | SRB | 10 µM |  | inhibition | 13.3% |
| O=C(Nc1cccc(C(F)(F)F)c1)Nc1nc2cc(-c3ccc4ncn(CCN5CCOCC5)c(=O)c4c3)ccc2s1 | NCI-H1975 | MTT |  | 72 h | IC50 | 1.48 µM |
| CCCCCCCCCCCCCCCCCCOc1cccc(CC(=O)OCC[N+]2(C)CCOCC2)c1 | NCI-H322M | SRB | 10 µM |  | inhibition | 1.47% |
| CCCCC(=O)Nc1ccc(-c2cnc3ccn(CCC)c(=O)c3c2)cn1 | NCI-H1975 | CCK-8 |  | 72 h | IC50 | 1.21 µM |
| CCCCCCCCCCCCCCCCCCOc1ccccc1CC(=O)OCC[N+]1(C)CCOCC1 | NCI-H322M | SRB | 10 µM |  | inhibition | 20.2% |
| O=C(Nc1ccc(F)cc1)Nc1nc2cc(-c3ccc4ncn(CC5CC5)c(=O)c4c3)ccc2s1 | NCI-H1975 | MTT |  | 72 h | IC50 | 1.13 µM |
| O=C(Nc1ccc(-c2ccc3ncn(Cc4ccccc4)c(=O)c3c2)cn1)C1CCC1 | NCI-H1975 | CCK-8 |  | 72 h | IC50 | > 10 µM |
| Oc1cccc(-c2nc(N3CCOCC3)c3oc4ncccc4c3n2)c1 | NCI-H1975 | CCK-8 | 1 µM |  | inhibition | 38% |
| CCCCCCCCCCCCCCCCCCOc1ccccc1CC(=O)OCC[N+](CC)(CC)CC | NCI-H322M | SRB | 10 µM |  | inhibition | 29.4% |
| Cc1nc(NC(=O)N2CCC[C@H]2C(N)=O)sc1-c1ccnc(C(C)(C)C(F)(F)F)c1 | KPL4 | ATP luminescence |  | 5 days | EC50 | 1.19 µM |
| CC(C)CCn1cnc2ccc(-c3ccc4sc(NC(=O)Nc5ccc(F)cc5)nc4c3)cc2c1=O | NCI-H1975 | MTT |  | 72 h | IC50 | 0.96 µM |
| CCCCCCCCCCCCCCCCCCOc1ccc(CC(=O)OCC[N+]2(C)CCCCC2)cc1 | NCI-H322M | SRB | 10 µM |  | inhibition | 3.63% |
| Cc1nc(Nc2ncc(C(=O)Nc3c(C)cccc3Cl)s2)cc(N2CC[C@H](O)C2)n1 | KARPAS-422 | ATP luminescence | 10 µM | 72 h | inhibition | 91% |

| Structure (SMILES) | cell line | technique | concentration | time | endpoint | value |
| --- | --- | --- | --- | --- | --- | --- |
| CCCn1cnc2ccc(-c3ccc(N4CCCCC4=O)nc3)cc2c1=O | NCI-H1975 | CCK-8 |  | 72 h | IC50 | > 10 µM |
| Nc1ccccc1/N=c1\cc(-c2ccc3c(c2)OCO3)oc2ccccc12 | NCI-H1975 | CCK-8 | 1 µM |  | inhibition | 2.1% |
| CCCCn1cnc2ccc(-c3ccc(NC(=O)Nc4ccccc4)nc3)cc2c1=O | NCI-H1975 | CCK-8 |  | 72 h | IC50 | 2.46 µM |
| NCC(=O)Nc1ccccc1/N=c1\cc(-c2ccc3c(c2)OCCO3)oc2cc(F)ccc12 | NCI-H1975 | CCK-8 | 1 µM |  | inhibition | 4.41% |
| O=C(Nc1cc(C(F)(F)F)cc(C(F)(F)F)c1)Nc1nc2cc(-c3ccc4ncn(Cc5ccccc5)c(=O)c4c3)ccc2s1 | NCI-H1975 | MTT |  | 72 h | IC50 | > 20 µM |
| CCCCCCCCCCCCCCCCCCOc1cccc(CC(=O)OCC[N+](C)(C)C)c1 | NCI-H322M | SRB | 10 µM |  | inhibition | 0.32% |
| NCCC(=O)Nc1cccc(/N=c2\cc(-c3ccc4c(c3)OCO4)oc3ccccc23)c1 | NCI-H1975 | CCK-8 | 1 µM |  | inhibition | 2.94% |
| CCCCC(=O)Nc1ccc(-c2ccc3ncn(CC#N)c(=O)c3c2)cn1 | NCI-H1975 | CCK-8 |  | 72 h | IC50 | > 10 µM |
| COc1ccc2/c(=N/c3ccccc3NC(=O)CN)cc(-c3ccc4c(c3)OCCO4)oc2c1 | NCI-H1975 | CCK-8 | 1 µM |  | inhibition | 8.23% |
| CCCC(=O)Nc1nc2cc(-c3ccc4ncn(Cc5ccccc5)c(=O)c4c3)ccc2s1 | NCI-H1975 | MTT |  | 72 h | IC50 | > 20 µM |
| CCCCC(=O)Nc1ncc(-c2ccc3ncn(CCC)c(=O)c3c2)cn1 | NCI-H1975 | CCK-8 |  | 72 h | IC50 | 2.87 µM |
| Cc1cc(C)cc(NC(=O)Nc2nc3cc(-c4ccc5ncn(Cc6ccccc6)c(=O)c5c4)ccc3s2)c1 | NCI-H1975 | MTT |  | 72 h | IC50 | > 20 µM |
| NCCC(=O)Nc1ccccc1/N=c1\cc(-c2ccc3nc(N)oc3c2)oc2ccc(O)cc12 | NCI-H1975 | CCK-8 | 1 µM |  | inhibition | 7.56% |
| COc1cccc2c1C(=O)c1c(O)c3c(c(O)c1C2=O)C[C@@](O)(C(=O)CO)C[C@@H]3O[C@H]1C[C@H](N)[C@H](O)[C@H](C)O1 | NCI-H1975 | MTT |  | 72 h | IC50 | 0.067 µM |
| CCCCn1cnc2ccc(-c3ccc(NC(C)=O)nc3)cc2c1=O | NCI-H1975 | CCK-8 |  | 72 h | IC50 | > 10 µM |
| C[C@H](N)C(=O)Nc1ccccc1/N=c1\cc(-c2ccc3c(c2)OCCO3)oc2cc(F)ccc12 | NCI-H1975 | CCK-8 | 1 µM |  | inhibition | -0.65% |
